Experimental findings from ChEMBL document CHEMBL4304813 (ACS Med Chem Lett, 2019) are described below.

The structures appear in SMILES notation. Converted amounts (≈) assume the structure as drawn. The source made the active and inactive calls. No cut-off for these calls is given here.

Series [1] is described as follows: Inhibition of Hedgehog signaling pathway in mouse ASZ001 cells assessed as decrease in Gli1 mRNA expression after 48 hrs by qRT-PCR analysis. The format is cell-based. To be noted: ASZ001, 48 h. A digest of the protocol:
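Hh-dependent murine basal cell carcinoma line ASZ001; read-out is Gli1 mRNA expression. IC50 given as mean ± SEM of at least two separate experiments, each run in triplicate.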
On the technique in general: In qPCR the cycle at which signal appears reflects the starting amount.

Series [2] can be described thus: Solubility in PBS at pH 4 under shaking condition by HPLC analysis. The format is physicochemical.
A short description of series [3]: Solubility in PBS at pH 7.4 under shaking condition by HPLC analysis. The format is physicochemical.
Series [4] in a line: Microsomal stability in human liver microsomes assessed as half-life at 1 uM in presence of NADPH/phosphate buffer by LC-MS/MS analysis. The format is ADME, Microsome. (In general: Microsomes from liver hold many membrane-bound enzymes, among them those of drug oxidation.)
Series [5] is described as follows: Microsomal stability in human liver microsomes assessed as intrinsic clearance at 1 uM in presence of NADPH/phosphate buffer by LC-MS/MS analysis. The format is ADME, Microsome. To be noted: read-out: CLH.
For series [6], the species on record is Mus musculus. The series can be described thus: Potency index, ratio of ITZ IC50 to test compound IC50 for inhibition of Hedgehog signaling pathway in mouse ASZ001 cells assessed as decrease in Gli1 mRNA expression after 48 hrs by qRT-PCR analysis. The format is cell-based.
For series [7], the species on record is Mus musculus. Nature of the series: Inhibition of Hedgehog signaling pathway in mouse C3H10T1/2 cells assessed as reduction in recombinant mouse sonic hedgehog/oxysterol-induced Gli1 mRNA expression by q-PCR analysis. The format is cell-based.
Series [8] is described as follows: Growth inhibition of human HC04 cells assessed as decrease in cell viability after 72 hrs by CellTiter96 AQueous non radioactive cell proliferation assay. A digest of the protocol: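 HC-04 is a human hepatocyte-derived line rich in drug-metabolizing enzymes. Anti-proliferative activity is reported as GI50.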
The nature of series [9]: Aqueous solubility of the compound. The format is physicochemical. To be noted: buffer.
A short description of series [10]: Drug level in human liver microsomes treated with 1-(4-(4-(((2S,4R)-2-(2,4-dichlorophenyl)-2-methyl-1,3-dioxolan-4-yl)methoxy)phenyl)piperazin-1-yl)-3-(3-hydroxyphenyl)propan-1-one formation at 1 uM in presence of NADPH by LC-MS/MS analysis. The format is ADME, Microsome.
A short description of series [11]: Drug level in human liver microsomes treated with 1-(4-(4-(((2S,4R)-2-(2,4-dichlorophenyl)-2-methyl-1,3-dioxolan-4-yl)methoxy)phenyl)piperazin-1-yl)-2-(3-hydroxyphenyl)ethanone assessed as increase in 1-(4-(((2S,4R)-2-(2,4-dichlorophenyl)-2-methyl-1,3-dioxolan-4-yl)methoxy)phenyl)piperazine formation at 1 uM in presence of NADPH by LC-MS/MS analysis. The format is ADME, Microsome.

A further series has as its system MEF. The series can be described thus: Inhibition of Hedgehog signaling pathway in Sufu-deficient mouse MEF cells assessed as decrease in Gli1 mRNA expression by q-PCR analysis relative to control. The format is cell-based.
Series [12] is described as follows: Drug metabolism in human liver microsomes assessed as increase in oxidized metabolite formation at 1 uM in presence of NADPH by LC-MS/MS analysis. The format is ADME, Microsome.
Series [13] is described as follows: Drug metabolism in human liver microsomes assessed as increase in 1-(4-(((2S,4R)-2-(2,4-dichlorophenyl)-2-methyl-1,3-dioxolan-4-yl)methoxy)phenyl)piperazine formation at 1 uM in presence of NADPH by LC-MS/MS analysis. The format is ADME, Microsome.

A word on the IC50: it is the concentration needed to halve the response being measured. Consider `C[C@]1(c2ccc(Cl)cc2Cl)OC[C@@H](COc2ccc(N3CCN(C(=O)c4ccncc4)CC3)cc2)O1`, for which the IC50 in [1] is 570 nM.

What is called solubility is the dissolved amount per volume that the medium holds. What is called half-life is how long it takes for the measured level to halve. For the molecule `C[C@]1(c2ccc(Cl)cc2Cl)OC[C@@H](COc2ccc(N3CCN(C(=O)N/N=C/c4ccc(O)cc4)CC3)cc2)O1`, the IC50 in [1] came to 960 nM. The solubility amounted to 0.05 µM (≈ 0.0293 µg/mL) in series [2] and 0.02 µM (≈ 0.0117 µg/mL) in [3]. For the same molecule, the half-life at 1 µM in series [4] was 11.4 min. In addition, in series [5], the microsomal CLint at 1 µM was determined as 60 µL/min/mg.

For the molecule `COc1cccc(CCC(=O)N2CCN(c3ccc(OC[C@@H]4CO[C@](C)(c5ccc(Cl)cc5Cl)O4)cc3)CC2)c1`, the IC50 in series [1] worked out at 460 nM.

Regarding `C[C@]1(c2ccc(Cl)cc2Cl)OC[C@@H](COc2ccc(N3CCN(C(=O)CCCc4ccc(O)cc4)CC3)cc2)O1`, in series [1], the IC50 was 470 nM.

Regarding `C[C@]1(c2ccc(Cl)cc2Cl)OC[C@@H](COc2ccc(N3CCN(C(=O)CCc4ccccc4)CC3)cc2)O1`, the IC50 in series [1] is 230 nM.

As for `C[C@]1(c2ccc(Cl)cc2Cl)OC[C@@H](COc2ccc(N3CCN(C(=O)/C=C/c4ccc(O)cc4)CC3)cc2)O1`, the IC50 in [1] was found to be 360 nM.

As to `C[C@]1(c2ccc(Cl)cc2Cl)OC[C@@H](COc2ccc(N3CCN(C(=O)/C=C/c4cccc(O)c4)CC3)cc2)O1`, the 50% inhibitory concentration (IC50) in series [1] was found to be 220 nM.

For `C[C@@]1(c2ccc(Cl)cc2Cl)OC[C@@H](COc2ccc(N3CCN(C(=O)N/N=C/c4cccc(O)c4)CC3)cc2)O1`, the IC50 in series [1] came to 580 nM.

On to `C[C@]1(c2ccc(Cl)cc2Cl)OC[C@@H](COc2ccc(N3CCN(C(=O)CCc4ccc(O)cc4)CC3)cc2)O1`, for which the IC50 in series [1] is 260 nM.

Consider `C[C@]1(c2ccc(Cl)cc2Cl)OC[C@@H](COc2ccc(N3CCN(C(=O)c4ccccn4)CC3)cc2)O1`, for which the IC50 in [1] worked out at 1420 nM.

On to `C[C@]1(c2ccc(Cl)cc2Cl)OC[C@@H](COc2ccc(N3CCN(C(=O)c4ccc(O)cc4)CC3)cc2)O1`, for which the IC50 in [1] stood at 580 nM.

`C[C@]1(c2ccc(Cl)cc2Cl)OC[C@@H](COc2ccc(N3CCN(C(=O)CCc4ccc(O)c(O)c4)CC3)cc2)O1`: the IC50 in [1] is 89 nM. This molecule also came in with a solubility in [3] of 0.84 µM (≈ 0.494 µg/mL). Also, the half-life at 1 µM in [4] is 6.6 min. In [5], the microsomal CLint at 1 µM was determined as 105 µL/min/mg.

One may read the GI50 as the concentration that inhibits growth by half. In the case of `C[C@]1(c2ccc(Cl)cc2Cl)OC[C@@H](COc2ccc(N3CCN(C(=O)CCc4cccc(O)c4)CC3)cc2)O1`, the Ratio IC50 in the series listed under Mus musculus [6] came to 2. Further, in series [1], the IC50 worked out at 81 nM. The solubility in series [3] was 0.03 µM (≈ 0.0171 µg/mL); in [9] it was “Soluble”. Also, in series [4], the half-life at 1 µM is 3.2 min. For the same molecule, the microsomal CLint at 1 µM in [5] came to 218 µL/min/mg. Besides, the inhibition entry in the series listed under Mus musculus [7] is “Active”. In addition, the 50% growth inhibitory concentration (GI50) at 72 h in series [8] was found to be 13200 nM.

On to `C[C@]1(c2ccc(Cl)cc2Cl)OC[C@@H](COc2ccc(N3CCNCC3)cc2)O1`, for which the IC50 in series [1] is 22 nM. Also, the half-life at 1 µM in series [4] was found to be 50.7 min. In [5], the microsomal CLint at 1 µM amounted to 13.7 µL/min/mg. In addition, the Drug uptake result in series [10] and in series [11] was “Active” each time. In addition, the inhibition result in the series filed under Mus musculus [7] is “Active”. For the same molecule, in the series with MEF, the inhibition entry was “inactive”. Also, in series [8], the GI50 at 72 h was 27300 nM. The solubility result in [9] is listed as “Soluble”.

For `C[C@]1(c2ccc(Cl)cc2Cl)OC[C@@H](COc2ccc(N3CCN(C(=O)c4ccc([N+](=O)[O-])cc4)CC3)cc2)O1`, the IC50 in [1] is 160 nM.

Take `C[C@]1(c2ccc(Cl)cc2Cl)OC[C@@H](COc2ccc(N3CCN(C(=O)c4cccc(O)c4)CC3)cc2)O1`: the half-maximal inhibitory concentration (IC50) in [1] is 260 nM. In addition, the half-life at 1 µM in series [4] was found to be 15.9 min. Also, the microsomal CLint at 1 µM in [5] worked out at 43 µL/min/mg.

With `CCC(C)n1ncn(-c2ccc(N3CCN(c4ccc(OCC5COC(Cn6cncn6)(c6ccc(Cl)cc6Cl)O5)cc4)CC3)cc2)c1=O` (stereo unspecified) [ITRACONAZOLE], the IC50 in series [1] was 140 nM. Further, the inhibition entry in the series filed under Mus musculus [7] was “Active”. Further, the inhibition result in the series with MEF was “inactive”.

For the molecule `C[C@]1(c2ccc(Cl)cc2Cl)OC[C@@H](COc2ccc(N3CCN(CCCc4cccc(O)c4)CC3)cc2)O1`, the IC50 in [1] worked out at 870 nM. The solubility in series [2] worked out at 0.13 µM (≈ 0.0725 µg/mL); in [3] it was 0.02 µM (≈ 0.0112 µg/mL). In addition, the half-life at 1 µM in series [4] turned out to be 14 min. For the same molecule, the microsomal CLint at 1 µM in series [5] amounted to 50 µL/min/mg.

Take `C[C@]1(c2ccc(Cl)cc2Cl)OC[C@@H](COc2ccc(N3CCN(C(=O)Cc4cccc(O)c4)CC3)cc2)O1`: in series [1], the IC50 amounted to 380 nM. In series [4], the half-life at 1 µM was 20.4 min. In series [5], the microsomal CLint at 1 µM was 33.9 µL/min/mg. Also, the Drug metabolism entry in [12] and in series [13] was “Metabolite_Detected” throughout.

As to `C[C@]1(c2ccc(Cl)cc2Cl)OC[C@@H](COc2ccc(N3CCN(C(=O)c4ccc(N)cc4)CC3)cc2)O1`, the IC50 in series [1] is 280 nM.

As to `C[C@]1(c2ccc(Cl)cc2Cl)OC[C@@H](COc2ccc(N3CCN(C(=O)c4cccnc4)CC3)cc2)O1`, the 50% inhibitory concentration (IC50) in series [1] turned out to be 1300 nM.

For `C[C@]1(c2ccc(Cl)cc2Cl)OC[C@@H](COc2ccc(N3CCN(C(=O)N/N=C/c4cccc(O)c4)CC3)cc2)O1`, the half-inhibitory concentration (IC50) in series [1] came out at 120 nM.
